From ChEMBL document CHEMBL1155447 (J Med Chem, 2010)

Tests used:
[1] = molecular target: T1, Aromatase (Homo sapiens, UniProt P11511)
T1 sequence (P11511 whole entry): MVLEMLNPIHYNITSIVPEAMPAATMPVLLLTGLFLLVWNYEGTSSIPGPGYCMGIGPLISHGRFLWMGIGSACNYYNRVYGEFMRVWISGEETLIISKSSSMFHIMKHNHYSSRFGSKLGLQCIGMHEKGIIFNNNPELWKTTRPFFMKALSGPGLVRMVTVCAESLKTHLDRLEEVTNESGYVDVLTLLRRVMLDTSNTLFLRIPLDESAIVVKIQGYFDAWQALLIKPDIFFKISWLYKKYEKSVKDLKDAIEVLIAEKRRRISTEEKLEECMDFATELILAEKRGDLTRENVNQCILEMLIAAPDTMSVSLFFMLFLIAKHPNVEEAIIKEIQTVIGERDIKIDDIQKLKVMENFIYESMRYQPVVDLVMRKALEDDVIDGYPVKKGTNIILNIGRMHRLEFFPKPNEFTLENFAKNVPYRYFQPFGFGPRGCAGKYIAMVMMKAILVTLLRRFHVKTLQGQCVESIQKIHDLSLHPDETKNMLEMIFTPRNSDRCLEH

[2] = molecular target: T2, Steroid 17-alpha-hydroxylase/17,20 lyase (Homo sapiens, UniProt P05093); assay: Inhibition of human CYP17 expressed in Escherichia coli at 2.5 uM
T2 sequence (P05093 whole entry): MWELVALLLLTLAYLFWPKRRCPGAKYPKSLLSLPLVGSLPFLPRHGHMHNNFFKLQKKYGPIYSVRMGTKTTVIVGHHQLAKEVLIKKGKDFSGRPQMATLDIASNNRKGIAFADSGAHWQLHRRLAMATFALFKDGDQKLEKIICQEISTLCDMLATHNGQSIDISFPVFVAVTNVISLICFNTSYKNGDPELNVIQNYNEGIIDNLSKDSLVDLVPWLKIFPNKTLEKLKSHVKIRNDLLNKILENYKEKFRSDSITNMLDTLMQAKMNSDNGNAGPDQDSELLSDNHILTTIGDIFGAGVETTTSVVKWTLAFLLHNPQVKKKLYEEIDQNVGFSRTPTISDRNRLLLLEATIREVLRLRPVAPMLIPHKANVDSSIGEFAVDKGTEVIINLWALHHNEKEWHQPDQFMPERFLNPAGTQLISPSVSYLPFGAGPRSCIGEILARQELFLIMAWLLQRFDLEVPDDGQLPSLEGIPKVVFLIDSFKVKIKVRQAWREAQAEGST

[3] = molecular target: T1, Aromatase; assay: Inhibition of aromatase from human placental microsomes at 10 uM
Procedure, shortened: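 Human placental microsomes were incubated with 1β[3H]androstenedione (500 nM) as substrate. Aromatization was quantified by measuring the tritiated water formed, and results are reported as % inhibition at 10 μM test concentration. Fadrozole served as the positive control.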

[4] = molecular target: T2, Steroid 17-alpha-hydroxylase/17,20 lyase; assay: Inhibition of human CYP17 expressed in Escherichia coli

IC50 [1]	inhibition at 2.5 µM [2]	IC50 [4]	Structure (SMILES)	inhibition at 10 µM [3]
53 nM	–	–	O=c1c2ccccc2oc2c(Cn3ccnc3)cc([N+](=O)[O-])cc12	–
101 nM	–	–	O=c1c2cccnc2oc2c(Cn3ccnc3)ccc([N+](=O)[O-])c12	–
17 nM	17%	–	O=c1c2ccccc2oc2c(Cn3ccnc3)cccc12	–
16.5 nM	5%	–	O=c1c2ccccc2sc2c(Cn3ccnc3)ccc([N+](=O)[O-])c12	–
150 nM	–	880 nM	O=c1c2ccccc2oc2cccc(Cn3ccnc3)c12	–
7900 nM	11%	–	O=c1c2ccccc2oc2ccc(Cn3ccnc3)cc12	–

Further lines, the compound ahead of its results:

Structure (SMILES)	IC50 [1]	inhibition at 2.5 µM [2]	IC50 [4]	inhibition at 10 µM [3]
O=[N+]([O-])c1ccc(Cn2ccnc2)c(Sc2ccccc2)c1	5.59 nM	17%	–	–
O=c1c2ccccc2sc2c(Cn3ccnc3)cccc12	3.98 nM	28%	–	–
c1ccc(Oc2ccccc2Cn2ccnc2)cc1	389 nM	8%	–	–
O=c1c2ccccc2oc2c(Cn3ccnc3)c([N+](=O)[O-])ccc12	1900 nM	9%	–	–
CC(=O)N1CCN(c2ccc(OCC3COC(Cn4ccnc4)(c4ccc(Cl)cc4Cl)O3)cc2)CC1 (stereo not given) [KETOCONAZOLE]	–	–	–	17.7%
O=[N+]([O-])c1ccc(Cn2ccnc2)c(Oc2ccccc2)c1	11.4 nM	–	–	–
